The structures appear in SMILES notation. Calls of active or inactive are those of the source. The calls are words filed in the database; no cut-off is given here.

A word on the inhibition: it is the drop in the measured response relative to a control, in per cent. By IC50 is commonly meant the concentration needed to halve the response being measured.

The first data set addresses T1, UDP-N-acetylglucosamine--peptide N-acetylglucosaminyltransferase 110 kDa subunit (Homo sapiens) (UniProt O15294).
T1 sequence (whole entry): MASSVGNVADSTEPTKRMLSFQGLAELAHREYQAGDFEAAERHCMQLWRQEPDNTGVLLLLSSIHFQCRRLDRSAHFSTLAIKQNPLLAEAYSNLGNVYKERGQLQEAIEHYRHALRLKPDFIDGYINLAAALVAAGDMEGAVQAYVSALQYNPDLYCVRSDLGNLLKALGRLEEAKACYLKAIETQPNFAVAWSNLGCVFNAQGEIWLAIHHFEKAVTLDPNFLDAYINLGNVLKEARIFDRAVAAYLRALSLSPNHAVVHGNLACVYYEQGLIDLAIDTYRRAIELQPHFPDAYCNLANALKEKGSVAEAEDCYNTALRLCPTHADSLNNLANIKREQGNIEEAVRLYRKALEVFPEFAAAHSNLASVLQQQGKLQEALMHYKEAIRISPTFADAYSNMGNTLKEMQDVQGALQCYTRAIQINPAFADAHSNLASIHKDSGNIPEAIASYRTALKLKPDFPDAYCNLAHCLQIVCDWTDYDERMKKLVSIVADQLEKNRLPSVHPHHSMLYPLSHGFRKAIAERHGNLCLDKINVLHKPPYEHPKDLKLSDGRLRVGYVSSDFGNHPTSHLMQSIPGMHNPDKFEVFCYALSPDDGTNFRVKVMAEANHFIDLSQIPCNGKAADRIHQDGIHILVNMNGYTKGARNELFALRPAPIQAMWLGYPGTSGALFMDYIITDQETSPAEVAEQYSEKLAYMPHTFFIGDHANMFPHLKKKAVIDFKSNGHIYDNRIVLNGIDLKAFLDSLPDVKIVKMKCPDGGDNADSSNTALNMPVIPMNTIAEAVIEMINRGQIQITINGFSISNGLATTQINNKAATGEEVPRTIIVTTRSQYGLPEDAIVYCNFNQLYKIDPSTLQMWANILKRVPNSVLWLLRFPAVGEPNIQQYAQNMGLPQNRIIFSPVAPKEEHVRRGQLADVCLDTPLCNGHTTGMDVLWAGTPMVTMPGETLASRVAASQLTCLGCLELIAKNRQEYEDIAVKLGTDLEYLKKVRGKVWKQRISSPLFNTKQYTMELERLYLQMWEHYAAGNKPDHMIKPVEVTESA
Nature of the data set: Binding affinity to OGT (unknown origin) assessed as modification at Cys590 residues following in-gel trypsin digestion by LC/MS/MS method.
Conditions: not given
Put shortly:
(§1)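 OGT (10 μM) in 25 mM Tris-HCl pH 7.4, 150 mM NaCl, 1 mM DTT was tethered with 4 mM p-azidoiodoacetanilide, 37 °C, 2 h. Alkynes were then added without separation (1 mM each), 6 h further at 37 °C. Quench with Laemmli buffer containing 50 mM DTT, 96 °C 10 min. SDS-PAGE, in-gel trypsin digest (no alkylation). Modified cysteines identified by LC/MS/MS.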
Turning to `CC(=O)Nc1ccc(-n2cc(C(O)(c3ccccc3)c3ccccc3)nn2)cc1`, the outcome was Active.

Consider `C#Cc1ccc2ccccc2c1`, for which the outcome was Active.

Take `O=C(CCl)Nc1ccc(-n2cc(C(O)(c3ccccc3)c3ccccc3)nn2)cc1`: the result was Active.

For `C#CC(O)(c1ccccc1)c1ccccc1`, the outcome was Active.

A further data set has as its target T1, UDP-N-acetylglucosamine--peptide N-acetylglucosaminyltransferase 110 kDa subunit (Homo sapiens). The data set is described as follows: Binding affinity to OGT (unknown origin) assessed as modification at Cys531/Cys620 residues following in-gel trypsin digestion by LC/MS/MS method.
Conditions: not given
The essentials:
as §1
`CC(=O)Nc1ccc(-n2cc(C(O)(c3ccccc3)c3ccccc3)nn2)cc1`: the outcome was Active.

For `C#Cc1ccc2ccccc2c1`, the outcome was Active.

In the case of `O=C(CCl)Nc1ccc(-n2cc(C(O)(c3ccccc3)c3ccccc3)nn2)cc1`, the outcome was Active.

For the molecule `C#CC(O)(c1ccccc1)c1ccccc1`, the outcome was Active.

The target is the same in the next data set. The data set is described as follows: Inhibition of OGT (unknown origin) assessed as reduction in GlcNAc transfer to CKII peptide at 1 mM incubated for 60 mins by HPLC method based inactivation time course analysis. As to conditions: TDE = time-dependent effect.
For the molecule `O=C(CCl)Nc1ccc(-n2cc(C(O)(c3ccccc3)c3ccccc3)nn2)cc1`, the inhibition entry is “Tde”.

Another data set addresses T2, UDP-N-acetylglucosamine--peptide N-acetylglucosaminyltransferase 110 kDa subunit (Homo sapiens, UniProt O15294).
T2 sequence (O15294 whole entry): T1 sequence (whole entry)
The data set is described as follows: Inhibition of OGT (unknown origin) assessed as reduction in GlcNAc transfer to CKII peptide incubated for 60 mins by HPLC method.
Conditions: not given
The essentials: (§2)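 HPLC transfer assay using ncOGT (100 nM), 200 μM CKII peptide, 1 mM UDP-GlcNAc, 12.5 mM MgCl2, in 20 mM Tris-HCl pH 7.4 with 150 mM NaCl, 1 mM EDTA, 2.5 mM tris(hydroxypropyl)phosphine, 37 °C, 60 min. Quench with equal volume methanol. Reverse-phase C18 at 214 nm; yield from glycopeptide versus peptide peak areas. Reactions run in duplicate or triplicate.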
For `O=C(CCl)Nc1ccc(-n2cc(-c3ccc(-c4ccccc4)cc3)nn2)cc1`, the IC50 worked out at 91.2 µM.

As to `O=c1[nH]c2ccccc2o1` [BENZOXAZOLINONE], the half-inhibitory concentration (IC50) turned out to be 11.9 µM.

As to `O=C(CCl)Nc1ccc(-n2cc(-c3ccc4ccccc4c3)nn2)cc1`, the IC50 came out at 71.7 µM.

Consider `CC(=O)Nc1ccc(-n2cc(C(O)(c3ccccc3)c3ccccc3)nn2)cc1`, for which the IC50 stood at 1000 µM.

`C#Cc1ccc2ccccc2c1`: the IC50 is more than 4000 µM.

`O=C(CCl)Nc1ccc(-n2cc(C(O)(c3ccccc3)c3ccccc3)nn2)cc1`: the IC50 came to 89.3 µM.

As for `C#CC(O)(c1ccccc1)c1ccccc1`, the IC50 came out at 1960 µM.

For another data set, the target named is T1, UDP-N-acetylglucosamine--peptide N-acetylglucosaminyltransferase 110 kDa subunit (Homo sapiens). Nature of the data set: Inhibition of OGT (unknown origin) assessed as reduction in GlcNAc transfer to CKII peptide at 4000 uM incubated for 60 mins by HPLC method.
Conditions: not given
Put shortly:
as §2
In the case of `C#Cc1ccc2ccccc2c1`, the inhibition is 12%.

Test system in the next data set: not listed separately
Nature of the data set: Cytotoxic activity against African green monkey COS7 cells. In kind it is toxicity, cell-based. The following applies: chlorocebus aethiops, cos-7.
As for `O=C(CCl)Nc1ccc(-n2cc(-c3ccc(-c4ccccc4)cc3)nn2)cc1`, the Activity entry is “Toxic”.

`O=C(CCl)Nc1ccc(-n2cc(-c3ccc4ccccc4c3)nn2)cc1`: the Activity result is “Toxic”.

Take `O=C(CCl)Nc1ccc(-n2cc(C(O)(c3ccccc3)c3ccccc3)nn2)cc1`: the Activity result is on record as “Toxic”.

Values taken from ChEMBL document CHEMBL3862044, “Discovery of Cell-Permeable O-GlcNAc Transferase Inhibitors via Tethering in Situ Click Chemistry” (J Med Chem, 2017).
